Data from ChEMBL document CHEMBL2401625, “Synthesis and evaluation of pharmacological properties of some new xanthone derivatives with piperazine moiety” (Bioorg Med Chem Lett, 2013).
Active and inactive are the calls of the source. The calls are words filed in the database; no cut-off is given here.

Tests used:
[1] = biological target: 5-hydroxytryptamine receptor 7 (Homo sapiens, UniProt P34969); test: Displacement of [3H]5-CT from human 5HT7b receptor expressed in HEK293 cells after 1 hr; type: cell-based
Mus musculus [2] = test: Neurotoxicity in CF1 mouse assessed as minimal motor impairment at 300 mg/kg, ip after 0.5 hrs by rotorod test; type: toxicity, organism-based; design: dose 300 mg/kg, route intraperitoneal; conditions: in vivo
Summary of the method: (§1)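 Rotarod neurotoxicity screen in mice dosed i.p. at 30, 100 or 300 mg/kg, read 0.5 or 4 h after dosing. The animal must stay on a rod rotating at 6 rpm without falling, measured 3 times within 1 min. A fall counts as minimal motor impairment. Result is recorded as impaired animals over animals used.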

Rattus norvegicus [3] = test: Anticonvulsant activity in Sprague-Dawley rat assessed as protection against maximal electroshock-induced seizures at 30 mg/kg, po after 2 hrs; type: functional, organism-based; design: dose 30 mg/kg
Summary of the method: (§2)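 Rats dosed orally at 30 mg/kg and tested in MES at several time points after dosing. Protection means seizures were prevented. Result is recorded as number of animals protected over number tested.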

Rattus norvegicus [4] = test: Neurotoxicity in Sprague-Dawley rat assessed as minimal motor impairment at 30 mg/kg, po after 2 hrs by rotorod test; conditions: in vivo
Mus musculus [5] = test: Anticonvulsant activity in CF1 mouse assessed as protection against subcutaneous metrazole-induced seizures at 100 mg/kg, ip after 0.5 hrs; type: functional, organism-based; design: dose 100 mg/kg
Summary of the method: (§3)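 Mice given compound i.p. at 30, 100 or 300 mg/kg and tested 0.5 or 4 h after dosing. Seizures were induced by maximal electroshock (MES) or subcutaneous metrazole (ScMet). Prevention of seizures counts as protection. Result is recorded as number of animals protected over number tested.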

Mus musculus [6] = test: Anticonvulsant activity in CF1 mouse assessed as protection against subcutaneous metrazole-induced seizures at 100 mg/kg, ip after 4 hrs; type: functional, organism-based; design: dose 100 mg/kg; summary of the method: as §3
Rattus norvegicus [7] = test: Neurotoxicity in Sprague-Dawley rat assessed as minimal motor impairment at 30 mg/kg, po after 1 hr by rotorod test; conditions: in vivo
Mus musculus [8] = test: Anticonvulsant activity in CF1 mouse assessed as protection against maximal electroshock-induced seizures at 30 mg/kg, ip after 4 hrs; type: functional, organism-based; design: dose 30 mg/kg; summary of the method: as §3
Mus musculus [9] = test: Neurotoxicity in CF1 mouse assessed as minimal motor impairment at 30 mg/kg, ip after 4 hrs by rotorod test; type: toxicity, organism-based; design: dose 30 mg/kg, route intraperitoneal; conditions: in vivo; summary of the method: as §1
Mus musculus [10] = test: Anticonvulsant activity in CF1 mouse assessed as protection against maximal electroshock-induced seizures at 100 mg/kg, ip after 4 hrs; type: functional, organism-based; design: dose 100 mg/kg; summary of the method: as §3
Rattus norvegicus [11] = test: Neurotoxicity in Sprague-Dawley rat assessed as minimal motor impairment at 30 mg/kg, po after 0.25 hrs by rotorod test; conditions: in vivo
Mus musculus [12] = test: Anticonvulsant activity in CF1 mouse assessed as protection against maximal electroshock-induced seizures at 100 mg/kg, ip after 0.5 hrs; type: functional, organism-based; design: dose 100 mg/kg; summary of the method: as §3
Rattus norvegicus [13] = species on record: Rattus norvegicus; test: Displacement of [3H]CGP-12177 from beta1-adrenergic receptor in rat cerebral cortex at 50 uM after 60 mins by scintillation counting; type: tissue-based
[14] = biological target: 5-hydroxytryptamine receptor 6 (Homo sapiens, UniProt P50406); test: Displacement of [3H]LSD from human 5HT6 receptor expressed in HEK293 cells after 1 hr; type: cell-based
Mus musculus [15] = test: Anticonvulsant activity in CF1 mouse assessed as protection against subcutaneous metrazole-induced seizures at 30 mg/kg, ip after 0.5 hrs; type: functional, organism-based; design: dose 30 mg/kg; summary of the method: as §3
Mus musculus [16] = test: Neurotoxicity in CF1 mouse assessed as minimal motor impairment at 30 mg/kg, ip after 0.5 hrs by rotorod test; type: toxicity, organism-based; design: dose 30 mg/kg, route intraperitoneal; conditions: in vivo; summary of the method: as §1
Mus musculus [17] = test: Anticonvulsant activity in CF1 mouse assessed as protection against maximal electroshock-induced seizures at 30 mg/kg, ip after 0.5 hrs; type: functional, organism-based; design: dose 30 mg/kg; summary of the method: as §3
Rattus norvegicus [18] = test: Neurotoxicity in Sprague-Dawley rat assessed as minimal motor impairment at 30 mg/kg, po after 4 hrs by rotorod test; conditions: in vivo
Rattus norvegicus [19] = test: Neurotoxicity in Sprague-Dawley rat assessed as minimal motor impairment at 30 mg/kg, po after 0.5 hrs by rotorod test; conditions: in vivo
Mus musculus [20] = test: Anticonvulsant activity in CF1 mouse assessed as protection against subcutaneous metrazole-induced seizures at 30 mg/kg, ip after 4 hrs; type: functional, organism-based; design: dose 30 mg/kg; summary of the method: as §3
Rattus norvegicus [21] = test: Anticonvulsant activity in Sprague-Dawley rat assessed as protection against maximal electroshock-induced seizures at 30 mg/kg, po after 4 hrs; type: functional, organism-based; design: dose 30 mg/kg; summary of the method: as §2

Sequence of 5-hydroxytryptamine receptor 7 (P34969 whole entry): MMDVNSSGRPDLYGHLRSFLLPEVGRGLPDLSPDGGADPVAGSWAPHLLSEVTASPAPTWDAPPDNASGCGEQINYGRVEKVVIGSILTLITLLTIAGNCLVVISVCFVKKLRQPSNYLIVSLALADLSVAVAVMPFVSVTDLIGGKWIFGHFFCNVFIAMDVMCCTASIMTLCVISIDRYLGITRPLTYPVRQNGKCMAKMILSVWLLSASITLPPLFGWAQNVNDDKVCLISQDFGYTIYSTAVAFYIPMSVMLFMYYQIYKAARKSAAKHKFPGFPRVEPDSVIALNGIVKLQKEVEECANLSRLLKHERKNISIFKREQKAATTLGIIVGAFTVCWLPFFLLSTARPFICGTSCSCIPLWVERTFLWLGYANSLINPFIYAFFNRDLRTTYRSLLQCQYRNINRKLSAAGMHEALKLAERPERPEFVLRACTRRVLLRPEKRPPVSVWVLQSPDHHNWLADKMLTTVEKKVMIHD
Sequence of 5-hydroxytryptamine receptor 6 (P50406 whole entry): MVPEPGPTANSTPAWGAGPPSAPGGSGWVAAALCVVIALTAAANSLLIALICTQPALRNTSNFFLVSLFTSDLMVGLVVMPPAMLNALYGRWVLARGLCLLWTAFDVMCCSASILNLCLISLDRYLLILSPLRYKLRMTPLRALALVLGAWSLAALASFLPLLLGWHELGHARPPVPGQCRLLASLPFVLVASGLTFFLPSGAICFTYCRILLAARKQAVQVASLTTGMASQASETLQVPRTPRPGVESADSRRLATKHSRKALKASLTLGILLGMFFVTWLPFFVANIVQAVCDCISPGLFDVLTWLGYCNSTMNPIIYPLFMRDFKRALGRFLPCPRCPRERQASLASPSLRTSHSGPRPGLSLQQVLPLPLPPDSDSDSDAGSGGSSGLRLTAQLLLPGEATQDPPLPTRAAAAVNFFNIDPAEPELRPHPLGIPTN

## Cl.Cl.Cl.O=c1c2ccc(Cl)cc2oc2c(CN3CCN(CCO)CC3)cccc12
[1]
  Ki: 17.4 µM
Mus musculus [2]
  Activity: Toxic
Rattus norvegicus [3]
  Activity: inactive
Rattus norvegicus [4]
  Activity: Non-toxic
Mus musculus [5]
  Activity: inactive
Mus musculus [6]
  Activity: inactive
Rattus norvegicus [7]
  Activity: Non-toxic
Mus musculus [8]
  Activity: inactive
Mus musculus [9]
  Activity: Non-toxic
Mus musculus [10]
  Activity: inactive
Rattus norvegicus [11]
  Activity: Non-toxic
Mus musculus [12]
  Activity: Active
Rattus norvegicus [13]
  inhibition: inactive
[14]
  Ki: 14.4 µM
Mus musculus [15]
  Activity: inactive
Mus musculus [16]
  Activity: Non-toxic
Mus musculus [17]
  Activity: inactive
Rattus norvegicus [18]
  Activity: Non-toxic
Rattus norvegicus [19]
  Activity: Non-toxic
Mus musculus [20]
  Activity: inactive
Rattus norvegicus [21]
  Activity: Active
